Assay results as given in ChEMBL document CHEMBL1123005, “1-Azacycloalkyl-1,4-benzodiazepin-2-ones with antianxiety-antidepressant actions” (J Med Chem, 1985).
Active and inactive are the calls of the source. No cut-off for these calls is given here.

Key:
[1] = target: GABA-A receptor; anion channel (Rattus norvegicus) (UniProt O09028+P15431+P18506+P18508+P19969+P20236+P23574+P23576+P28471+P28473+P30191+P62813+P63079+P63138+Q91ZM7+Q9ES14); test: Binding constant was determined by displacing potential to [3H]-diazepam binding in cerebral cortex homogenates of rat; assay type: tissue-based
Procedure, shortened: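 Wistar rat cerebral cortex homogenate incubated with compound and 2 nM [3H]diazepam at 0 °C for 60 min. Bound label trapped on glass filters and counted by scintillation. Ki = IC50/(1 + L/Kd).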

Mus musculus [2] = test: Effective dose against pentylenetetrazole intoxicity in mice administered orally; assay type: functional
Mus musculus [3] = test: Effective dose against tetrabenazine induced ptosis in mice administered orally.; assay type: functional; settings: po
Procedure, shortened: (§1)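 Male DS mice, 20-27 g, groups of five. Compound given po or sc in saline or gum arabic at 0.1 mL/10 g. Tetrabenazine 50 mg/kg sc given 1, 4 or 24 h later. Ptosis scored 1-4 at 1 h after TBZ, with ridit transformation. Dose for 50% prevention by regression.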

Rattus norvegicus [4] = test: Percent inhibition was evaluated by their anticonflict effect in rats when administered through oral route at 8 mg/kg; assay type: functional
Procedure, shortened: (§2)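 Wistar rats in groups of 5-8, Geller-Seifter conflict procedure. Rats trained to lever-press for food on a variable-interval 60-s schedule. Oral dosing. A dose counted positive when shocks exceeded 12 or shock ratio exceeded 4 over four consecutive tone periods. ED50 with 95% limits by probit.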

Mus musculus [5] = test: Effective dose against tetrabenazine induced ptosis in mice administered subcutaneously; assay type: functional; settings: sc; procedure, shortened: as §1
Mus musculus [6] = test: Effective dose against tetrabenazine induced ptosis in mice administered orally; assay type: functional; procedure, shortened: as §1
Mus musculus [7] = test: Effective dose against pentylenetetrazole intoxicity in mice administered subcutaneously at 20 mg/kg; assay type: functional; settings: sc, route subcutaneous
Rattus norvegicus [8] = test: Effective dose was evaluated by their anticonflict effect in rats when administered through oral route; assay type: functional; procedure, shortened: as §2
Mus musculus [9] = test: Effective dose against pentylenetetrazole intoxicity in mice administered subcutaneously; NE = not effective at dose 10 mg/kg; assay type: functional, organism-based; set-up: dose 10 mg/kg
Mus musculus [10] = test: Effective dose against tetrabenazine induced ptosis in mice administered through subcutaneous route; assay type: functional; settings: sc; procedure, shortened: as §1
Mus musculus [11] = test: Effective dose against pentylenetetrazole intoxicity in mice administered through subcutaneous route; assay type: functional; settings: sc
Mus musculus [12] = test: Effective dose against tetrabenazine induced ptosis in mice administered subcutaneously at 50 mg/kg; assay type: functional; settings: sc, route subcutaneous; procedure, shortened: as §1
Rattus norvegicus [13] = species on record: Rattus norvegicus; test: Inhibitory activity against uptake of [3H]norepinephrine into rat brain synaptosomes.; assay type: functional
Procedure, shortened: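 P2 synaptosomes from male Wistar rat cerebral cortex incubated with [3H]norepinephrine at 37 °C for 20 min, with compound at 5-6 concentrations. Stopped by Krebs-Henseleit dilution and glass-fibre filtration, then scintillation counting. IC50 taken as the concentration giving 50% uptake inhibition.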

[14] = Acute toxicity was measured in mice after peroral administration (1306-1666); assay type: organism-based; settings: mouse, in vivo, po
Procedure, shortened: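 Male DS mice, 20-26 g, given compound orally; mortality checked the day after treatment in groups of 10. LD50 by probit method, or by up-and-down method of Brownlee et al. (n = 5) where estimated.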

Rattus norvegicus [15] = test: Percent anticonflict effect in rats when administered through oral route at 16 mg/kg; assay type: functional; procedure, shortened: as §2
[16] = Mus musculus, po, read-out: ED50

Compound | K2 [1] [µM] | ED50 (Mus musculus [2]; [16]) [mg/kg] | ED50 (Mus musculus [5]) [mg/kg] | ED50 (Mus musculus [6]) [mg/kg] | ED50 (Mus musculus [6]; [16]) [mg/kg] | ED50 (Rattus norvegicus [8]) [mg/kg] | IC50 (Rattus norvegicus [13]) [µM] | ED50 (Mus musculus [2]) [mg/kg] | other results
O=C1CN=C(c2ccccc2F)c2cc(Cl)ccc2N1C1CCNC1 (centres undefined) | 0.73 | 20.1 | 28.9 |  |  |  |  |  | ED50 (Mus musculus [3]): 0.4 mg/kg; inhibition in vivo at 8 mg/kg (Rattus norvegicus [4]): 60%
CN1CCC(N2C(=O)CN=C(c3ccccc3)c3cc(Cl)ccc32)CC1 |  | 29.9 | 0.85 | 0.74 | 0.58 | 8.4 |  |  | inhibition in vivo at 20 mg/kg (Mus musculus [7]): 50%
CCOC(=O)N1CCC(N2C(=O)CN=C(c3ccccc3)c3ccccc32)CC1 | 2.3 |  |  |  |  |  |  |  | ED50 (Mus musculus [9]): inactive; ED50 (Mus musculus [10]): 0.65 mg/kg
CN1CCC(N2C(=O)CN=C(c3ccccc3Cl)c3cc(Cl)ccc32)CC1 | 0.021 | 3.24 |  |  | 26.1 |  | 39.9 |  | ED50 (Mus musculus [11]): 1.69 mg/kg; inhibition in vivo at 50 mg/kg (Mus musculus [12]): 23%
O=C1CN=C(c2ccccc2F)c2cc(Cl)ccc2N1C1CCNCC1 | 0.036 | 14.2 | 0.08 | 0.67 | 0.76 | 6.51 | 0.118 | 11.39 | LD50 [14]: 1480 mg/kg
CN1CCC(N2C(=O)CN=C(c3ccccc3)c3cc(F)ccc32)CC1 | 2.42 | 30 |  |  | 1.41 |  |  | 25.79 | inhibition in vivo at 16 mg/kg (Rattus norvegicus [15]): 20%
